The target in assay [1] is T1, rec-α5LG45 protein—heparin binding (Mus musculus, UniProt Q61001).
T1 sequence (Q61001 3318-3718): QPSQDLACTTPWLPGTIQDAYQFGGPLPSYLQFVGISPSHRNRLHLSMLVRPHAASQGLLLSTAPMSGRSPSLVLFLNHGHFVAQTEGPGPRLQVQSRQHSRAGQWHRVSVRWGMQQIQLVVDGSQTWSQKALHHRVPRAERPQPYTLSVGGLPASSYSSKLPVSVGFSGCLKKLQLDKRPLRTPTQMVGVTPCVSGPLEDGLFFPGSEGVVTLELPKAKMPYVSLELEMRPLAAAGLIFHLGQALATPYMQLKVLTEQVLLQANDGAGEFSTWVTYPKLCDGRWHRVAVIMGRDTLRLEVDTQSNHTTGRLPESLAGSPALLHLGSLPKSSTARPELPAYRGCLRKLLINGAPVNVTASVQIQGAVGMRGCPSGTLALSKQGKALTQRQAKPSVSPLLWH
The experiment in a line: Peptide inhibition of heparin-binding to rec-α5LG45. A digest of the protocol:
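Mouse laminin α5 LG45 fused to human IgG Fc, expressed in transfected 293T cells, purified on Protein A then heparin-Sepharose. The protein (3 µg), heparin-Sepharose beads (1 mg) and varying peptide amounts were incubated for 1 h at 4 °C in 70 µL of 10 mM Tris-HCl pH 7.4 with 100 mM NaCl. Beads were washed twice. Bound protein was detected by reducing 8% SDS-PAGE and anti-human Fc Western blot with ECL. Run in triplicate.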

For assay [2] the following is noted: cited from earlier work.
The subject of assay [3] is syndecan-4. The note with it: cited from earlier work.
Assay [4] deals with syndecans. The note with it: membrane-associated proteoglycans; cited from earlier work.
Assay [5] has as its system cell attachment. The note with it: cited from earlier work; for cell adhesion (AG73 and EF-1 together): synergetic interaction of syndecan and integrin α2β1.
In assay [6] the test system is syndecan-1. The note with it: membrane-associated proteoglycan; cited from earlier work.

No end group written: not given here.

The values below come from article PMC2756285 (Biochemistry, 2009).

With KMPYVSLELEMR-NH2 [A5G94, KMPYVSLELEMR], the IC50 in assay [1] was found to be 0.84 µM. For the substance TLFLAHGRLVFM [A4G82], the heparin-binding result in assay [2] was “exhibited heparin- and syndecan-4-binding”. Also, the syndecan-4-binding entry in assay [3] is “exhibited heparin- and syndecan-4-binding”. For the same substance, the interaction with syndecans entry in assay [4] is “interact with syndecans”. Besides, the cell attachment activity entry in assay [5] is listed as “cell attachment activity”. Substance AGQWHRVSVRWG-NH2 [A5G81, AGQWHRVSVRWG] registered a concentration for half-maximal inhibition (IC50) in assay [1] of 5.9 µM.

For the substance RKRLQVQLSIRT [AG73], in assay [2], the heparin-binding result is listed as “the strongest heparin-binding peptide” and the heparin/heparan sulfate binding entry is recorded as “heparin/heparan sulfate binding”. Moreover, the syndecan-1 binding entry in assay [6] is reported as “binds syndecan-1”. In addition, in assay [4], the interaction with syndecans entry is on record as “interact with syndecans”. Further, in assay [5], the “cell adhesion (AG73 and EF-1 together)” value is “cooperate and induce cell adhesion”. Turning to KNSFMALYLSKG [A3G75], the heparin-binding entry in assay [2] is on record as “heparin-binding sequence”. Moreover, in assay [4], the interaction with syndecans entry is reported as “interact with syndecans”. In assay [1], LVLFLNHGHFVA-NH2 [A5G77, LVLFLNHGHFVA] yielded an IC50 of 7 µM. For DYATLQLQEGRLHFMFDLG [EF-1], in assay [5], the “cell adhesion (AG73 and EF-1 together)” value is “cooperate and induce cell adhesion”.

GLIYYVAHQNQM [AG75]: the heparin-binding entry in assay [2] is listed as “heparin-binding”. In the case of GPLPSYLQFVGI-NH2 [A5G71, GPLPSYLQFVGI], the IC50 in assay [1] was 91.8 µM.
